# Sampled rows, rich in hits. Any-hit rate of the full collection: about 1.1%.
# Yeast tox: Inhibits yeast growth, turbidity readout. hit rate 0.3% among 30,000. AID 685. S. cerevisiae wild-type growth, A595 turbidity, 16 h. growth inhibition, % at 25 µM (by protocol);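 active means mutant and wild-type yeast strains alike exhibit over 30% growth inhibition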;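 further: 0% = untreated cell controls and 100% = YPD media blanks without cells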
#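 System: S. cerevisiae wild-type or eIF2Bepsilon-R284H mutant strain; times: 16 h growth with compound, 30 °C; signal: absorbance at 595 nm (turbidity); measure: growth inhibition (%) versus cell controls and blanks; compound: 25 µM single dose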
# eIF2B yeast act: modulators of yeast eIF2B activity | hit rate 0.91% among 27,000 | inhibition, % at 25 µM (by protocol) | S. cerevisiae eIF2B-epsilon R284H, GCN4-lacZ luminescence;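 active means mutant luminescence inhibited past about 50% while wild type luminescence and mutant growth stay under set limits, limit read from the data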
#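 Material – yeast eIF2B-epsilon R284H mutant carrying GCN4–beta-galactosidase fusion · Medium – YPD yeast growth medium · Compound – one concentration, 25 µM, 0.25% DMSO · Times – 16 h at 30 °C exposure · Signal – Beta-Glo luminescence plus absorbance at 595 nm · Read-out – % inhibition of reporter signal and growth versus controls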
# * hit, by the source's call; x = not tested or not shown.
SMILES,Yeast tox,eIF2B yeast act
CN(C)C(=O)Oc1ccc(OC(=O)c2ccccc2)cc1,1,51*
O=P(c1ccccc1)(c1nc2ccccc2s1)N1CCOCC1 (centres undefined),14,30
C=CCn1c(O)c(C=Nc2ccc(OC)cc2C)c(=O)[nH]c1=O,-24,8
O=C(COc1ccc(Cl)cc1Cl)N1CCN(C/C=C/c2ccccc2)CC1,44*,32
CN1C(=O)c2ccccc2Sc2ccc(C(=O)N3CCC4(CC3)OCCO4)cc21,8,63*
ON1C2CCCCC2N(O)C1c1ccccc1F (centres undefined),28,10
CN(C)Cc1ccccc1OC(=O)N(C)C,10,19
CCOP(=O)(C(NC(=O)c1ccccc1Cl)=C(Cl)Cl)c1ccccc1 (centres undefined),13,14
O=C(Cc1ccccc1)Oc1ccc(N2C(=O)CCC2=O)cc1,14,8

# Compound activity (PubChem)
